PG9 binder = binds the HIV-1 gp120 antibody PG9. TR-FRET gp120-PG9 antibody binding. AID 624416. inhibition, % at 6.7 µM. 0.43% of 360,000 active; in the data active = inhibition above about 8.5%
NR2E3 ag-1 = agonists of human nuclear receptor NR2E3 | Q9Y5X4 | GST-NR2E3/biotin-RetCOR TR-FRET, 1536-well | inhibition of corepressor binding, % at 4.78 µM | 0.12% of 320,000 active;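 active = percent inhibition above the cutoff of mean plus 3 SD of all tested compounds, set per screening campaign, cut at about 20% in these data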;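 note: 0% = DMSO wells and 100% = biotin wells as full block of FRET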
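System: GST-NR2E3 and biotin-RetCOR proteins; probe or stimulus: 7 nM biotin-RetCOR; doses: compound at 4.8 µM, single dose; schedule: Compound–protein incubation for 5 h at 4 °C; detection: time-resolved FRET; read-out: percent inhibition; controls: biotin wells as high control, 0.6% DMSO wells as low control; format: 1536-well plates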
NR2E3 ag-2 = activates human NR2E3 receptor; Q9Y5X4; CHO-S Gal4-NCOR/VP16-NR2E3 two-hybrid, luciferase; inhibition of corepressor binding, % at 3.98 µM; 0.35% of 360,000 active; AID 602229;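 active = inhibition above the mean of all tested compounds plus 3 SD, cut at about 70% in these data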;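 note: 0% = DMSO with NR2E3 transfected cells and 100% = cells lacking NR2E3 construct; higher means lower luciferase signal from less NR2E3 corepressor binding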
Neddyl block = blocks human cullin neddylation | P61081+Q13564 | 0.58% of 360,000 active | TR-FRET cullin neddylation, biochemical | calls only at 25 µM; in the data active = inhibition above about 36%
Target sequence (P61081 whole entry, looked up): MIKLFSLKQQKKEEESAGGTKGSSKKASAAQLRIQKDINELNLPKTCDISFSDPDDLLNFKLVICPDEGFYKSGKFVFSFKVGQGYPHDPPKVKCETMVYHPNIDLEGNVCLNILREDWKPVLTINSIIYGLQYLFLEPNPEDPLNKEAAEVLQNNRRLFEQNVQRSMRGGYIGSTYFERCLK
Target sequence (Q13564 whole entry, looked up): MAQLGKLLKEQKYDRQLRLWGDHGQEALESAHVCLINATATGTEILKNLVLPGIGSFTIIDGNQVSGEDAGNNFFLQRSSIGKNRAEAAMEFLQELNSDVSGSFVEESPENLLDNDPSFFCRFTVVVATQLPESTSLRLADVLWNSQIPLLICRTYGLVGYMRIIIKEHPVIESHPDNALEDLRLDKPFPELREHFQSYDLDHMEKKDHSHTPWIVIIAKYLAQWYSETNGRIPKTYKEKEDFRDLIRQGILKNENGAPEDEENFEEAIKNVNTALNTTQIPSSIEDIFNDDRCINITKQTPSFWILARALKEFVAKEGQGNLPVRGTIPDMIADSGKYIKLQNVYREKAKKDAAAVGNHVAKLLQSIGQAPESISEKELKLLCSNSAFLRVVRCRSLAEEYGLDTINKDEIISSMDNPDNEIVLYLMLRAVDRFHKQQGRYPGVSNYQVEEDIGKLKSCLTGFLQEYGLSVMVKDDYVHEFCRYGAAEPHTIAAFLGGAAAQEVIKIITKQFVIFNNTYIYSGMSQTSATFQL
Rev-erbA mod = modulates human Rev-erb alpha binding to DNA; Rev-erbα–FITC-DNA binding, fluorescence polarization, 90 min; P20393; AID 1259318; activity, % at 10 µM; 0.79% of 370,000 active;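 active = activity above about 14%, limit read from the data; passing the limit was not always enough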;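 note: 0% = DMSO wells with 35 nM protein and 100% = DMSO wells with 750 nM protein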
Neddyl inh conf = confirmation of human cullin neddylation inhibitors | shares compounds with Neddyl block | calls only at 25 µM | TR-FRET cullin neddylation biochemical assay | AID 652217 | 13% of 1,800 active; in the data active = inhibition above about 40%;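 note: neddylation substrate is the cullin 1 ring ligase complex with SKP2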
Active calls of the source: *; i = inactive; nt = no result given; + = active, no number. The list is not random: actives were taken first. Their share in the collection is about 2%.

SMILES	PG9 binder	NR2E3 ag-1	NR2E3 ag-2	Neddyl block	Rev-erbA mod	Neddyl inh conf
Cc1cc(C(=O)NCc2cc(F)cc3c2OCOC3)nn1C	-0.1	4.1	-19.1	i	-7.0	nt
O=C(N/N=C/c1sc(N2CCOCC2)nc1-c1ccccc1)c1ccc(O)cc1	-6.5	-3.4	-17.9	+	2.6	+
COC(=O)[C@]12C[C@H](CC(=O)NCc3ccccc3)C(=O)N(CCC3=CCCCC3)C1=C[C@H](C1CCCC1)O[C@@H]2C	nt	nt	nt	nt	-2.6	nt
Cc1ccc(-n2nc(C)c3c(C)cc(=O)[nH]c32)cc1	-3.0	2.2	-16.3	+	-3.2	i
COc1ccc(-c2cc(C(=O)NC3CCCC3)c3ccccc3n2)cc1OC	2.3	0.5	10.6	+	1.9	i
Cc1cc(F)ccc1C(O)c1ncc(-c2ccc(Cl)cc2)[nH]1 (stereo not given)	-1.4	nt	7.3	i	2.5	nt
CC(=O)NC(=S)Nc1ccc(-c2nc3ccc(C)cc3s2)cc1	-1.1	4.2	-141.2	i	12.0	nt
CN(C)c1ccc(/C=N/NC(=O)C2CC2c2ccccc2)cc1 (stereo not given)	-2.2	-5.8	-4.6	+	-4.6	+
CCOC(=O)NC[C@@]1(C(=O)OC)CC(=O)N(Cc2ccc(Cl)cc2)[C@@H]1c1ccc(OC)cc1	nt	nt	nt	nt	0.9	nt
COc1ccc(CN2CCN(c3cc(C)nc4c5c(C)cc(C)nc5nn34)CC2)cc1F	0.5	1.4	-21.2	i	-0.2	nt
Cc1ccc2c3c([nH]c2c1)C(=O)CC(C)(C)S3	0.6	-4.1	-60.9	+	-0.1	i
Cc1cccc(NS(=O)(=O)c2ccc(C3CCCCC3)cc2)n1	-0.8	2.3	6.7	+	4.1	i
COc1ccc2c(c1)[nH]c1c(Cl)ncnc12	-1.0	-0.7	-1.5	+	0.0	i
CC(=O)O[C@]1(C(C)=O)CCC2C3C=C(Cl)C4=CC(=O)[C@@H]5C[C@@H]5[C@]4(C)C3CC[C@@]21C (stereo not given in full)	nt	nt	nt	nt	-8.2	nt
COC(=O)[C@]12CCCCC=C1N(Cc1cccc3ccccc13)C(=O)[C@H](CC(=O)NCc1cccc3ccccc13)C2	1.1	nt	-17.1	i	-5.2	nt
Clc1cccc(N/N=C/c2ccc(N3CCOCC3)s2)c1	-3.9	2.8	-35.4	+	-9.3	i
C=CCNc1nc(-c2c(C)nc3sccn23)cs1	-4.7	-3.4	-9.7	i	-0.7	nt
O=C(NCc1cccs1)c1cccn2c(=O)c3sccc3nc12	-0.3	2.5	-11.8	+	-1.0	i
Cc1cc(N2CCN(C)CC2)nc2ccc(NC(=O)CCC(=O)NCCC3=CCCCC3)cc12	0.4	-2.3	7.3	+	6.7	i
O=C1N/C(=C/c2cccn2-c2ccccc2)C(=O)N1Cc1ccccc1F	-0.7	2.9	15.6	+	3.6	i
CCCCCCCCN1C(=O)[C@@H](CC(=O)NCC23CC4CC(CC(C4)C2)C3)C[C@@]2(C(=O)OC)C1=C[C@H](C(C)(C)C)O[C@@H]2C	-0.5	nt	nt	nt	3.2	nt
COc1ccc(Nc2nc3cc(-c4ccccc4C)sc3c(=O)n2C)cc1OC	-0.2	nt	-20.4	i	3.9	nt
Cc1ccc(C(C[N+](=O)[O-])c2c(-c3ccccc3O)[nH][nH]c2=O)cc1 (stereo not given)	0.0	-1.5	-42.6	+	-3.9	nt
O=C(CCCC(=O)c1ccccc1)Nc1ccc(F)cc1	-0.8	-2.4	-34.8	i	-2.5	nt
CN(C)S(=O)(=O)NCC1CCCN(Cc2cc3ccccc3s2)C1 (stereo not given)	4.2	-1.4	4.9	i	-2.2	nt
SMILES	PG9 binder	NR2E3 ag-1	NR2E3 ag-2	Neddyl block	Rev-erbA mod	Neddyl inh conf
Nc1cccc2cc(S(=O)(=O)O)ccc12	-5.8	nt	5.4	+	-16.0	nt
CC1=CC(c2ccc(Cl)cc2)n2ncnc2N1 (stereo not given)	0.8	-0.1	-16.3	+	-1.4	i
O=C1NC[C@H](c2ccccc2)OC(=O)[C@H](Cc2ccc(F)cc2)CC/C=C/C[C@H]1CC(=O)N(CCO)Cc1ccccc1	-0.3	nt	36.0	i	-5.5	nt
CC(=O)c1cnc(SCc2ccc(Cl)cc2)nc1C	0.2	-2.3	-2.2	i	8.4	nt
Cn1c(=O)c(-c2ccccc2)nc2ccccc21	0.4	-0.4	-33.5	+	0.7	+
CCOC(=O)c1c(NC(=O)COC(=O)c2nccnc2N)sc(C(=O)N(C)C)c1C	1.1	0.3	-36.3	+	0.0	i
Cn1c(SCCc2ccccc2)nnc1-c1ccco1	nt	nt	nt	nt	-0.9	nt
CCN1C(=O)c2cccc3c(S(=O)(=O)N(C(C)=O)c4ccc(OC(C)=O)cc4)ccc1c23	2.9	nt	-7.1	+	-0.4	nt
O=C(O)c1ccc(-c2ccc(-c3ccccc3)cc2)s1	nt	-0.8	-150.6	+	nt	nt
COC(=O)c1ccc(N2CCC(c3cc(-c4ccc(OC)cc4)n[nH]3)CC2)c([N+](=O)[O-])c1	0.0	-2.5	-5.5	i	-0.1	nt
Cc1ccc(-c2cc(-c3ccc(Cl)cc3)c(C#N)c(N)n2)o1	3.1	1.8	-5.2	+	2.6	nt
CCOC(=O)c1sc2nccc(N(C)C)c2c1N=CNOCc1ccccc1	1.0	6.0	-57.2	+	-1.0	i
Cc1ccc(C)c(N2CCN(C(C(=O)NC3CCCC3)C(C)C)CC2)c1 (stereo not given)	1.1	nt	nt	i	0.6	nt
O=S(=O)(c1cccc(S(=O)(=O)N2CCCC2)c1)N1CCCCC1	-0.8	4.9	-16.2	i	-4.2	nt
COCCNc1nc2ccccc2nc1NS(=O)(=O)c1ccc(C)cc1C	0.4	3.4	7.9	+	3.7	+
CCN(CC)c1ccc(/C=N/NC(=O)C2CC2)cc1	-10.9	-3.2	-22.9	+	2.1	+
Cc1cccc(NS(=O)(=O)c2ccccc2)n1	0.9	4.9	-18.7	+	-3.2	i
O=C(Nc1ccccc1)Nc1nnc(/C=C/c2ccccc2Cl)s1	-0.9	-0.4	-21.4	+	3.7	i
Cc1ccc(C)c(OC(=O)c2cccc(S(=O)(=O)N3CCN(C)CC3)c2)c1	-2.2	0.5	-13.8	i	0.9	nt
Cc1cc(N2CCOCC2)nc2ccc(NC(=S)NC(C)C)cc12	-5.6	-5.4	-33.9	+	4.3	i
Cc1ccc(C=C2C=C(c3ccccc3)OC2=O)cc1	0.2	nt	-103.1	i	-5.8	nt
O=c1c2cc3cc(Cl)ccc3nc2ncn1N1CCCCC1	nt	nt	nt	nt	-1.5	nt
O=C(N/N=C/c1c(O)n(-c2ccccc2Cl)c(=O)c2ccccc12)C1COc2ccccc2O1 (stereo not given)	nt	-6.3	-40.7	+	nt	i
COc1cc(C=c2c3ccccc3n3c2cc(-c2ccccc2)[n+]3C)cc(OC)c1OC	-4.3	nt	-41.6	nt	-0.7	nt
C/C(=N\NC(=O)CO/N=C(\C)c1cccs1)c1ccc(N)cc1	1.1	-0.8	-19.5	i	0.7	nt
O=C(O)c1cc(-c2ccc(/C=C3\NC(=O)N(c4ccc(Cl)cc4)C3=O)o2)ccc1Cl	-2.4	2.5	-33.9	+	-5.2	nt
C=CCN1C(=O)[C@@H](CC(=O)NCCCOC)[C@]2(C(=O)OC)CCCCC=C12	nt	nt	nt	nt	-0.6	nt
O=C(N/N=C/c1ccc(N2CCOCC2)cc1)C1CC1	-2.2	-0.2	1.3	+	-5.7	i
CCN1CCN(CCCNc2ncnc3nc[nH]c23)CC1	13.7*	1.8	-7.6	i	6.4	nt
